Columns and labels:
Format in all cases: functional
NCI-H460 [1] = assay: Antitumor activity against human NCI-H460 cells at 0.1 mM after 48 hrs
How it was run: (§1)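 Prescreen run under the NCI Developmental Therapeutic Program. Agents were tested at a single concentration of 10^-4 M against a three-line panel (MCF7, NCI-H460, SF-268).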

MCF7 [2] = assay: Antitumor activity against human MCF7 cells at 0.1 mM after 48 hrs; how it was run: as §1
SF-268 [3] = assay: Antitumor activity against human SF268 cells at 0.1 mM after 48 hrs; how it was run: as §1
OVCAR-3 = assay: Growth inhibition of human OVCAR-3 cells after 48 hrs; details: OVCAR-3, 48 h
How it was run: (§2)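 NCI ~60-line screen. Cells were grown in RPMI 1640 with 5% FBS and 2 mM L-glutamine and plated at 5000–40000 cells/well. After a 24 h preincubation, five drug concentrations from DMSO stocks were added for 48 h at 37 °C. Cells were TCA-fixed, stained with SRB and read at 515 nm. GI50 was taken from time-zero and control absorbances and reported as pGI50.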

HOP-62 = assay: Growth inhibition of human HOP62 cells after 48 hrs; details: HOP-62, 48 h; how it was run: as §2
KM12 = assay: Growth inhibition of human KM12 cells after 48 hrs; details: KM12, 48 h; how it was run: as §2
U-251 = assay: Growth inhibition of human U251 cells after 48 hrs; details: U-251, 48 h
How it was run: (§3)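 NCI 60-line screen: cells in RPMI 1640 with 5% FBS and 2 mM L-glutamine, plated at 5000–40000 cells/well, grown 24 h (37 °C, 5% CO₂), then exposed to five 10-fold or ½-log dilutions (DMSO stock) for 48 h. Fixed with TCA (final 10% for adherent cells, 16% for suspension cells), then SRB stained with absorbance at 515 nm. GI50 from percentage growth relative to time-zero and control wells.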

IGROV-1 = assay: Growth inhibition of human IGROV1 cells after 48 hrs; details: IGROV-1, 48 h; how it was run: as §2
TK-10 = assay: Growth inhibition of human TK10 cells after 48 hrs; details: TK-10, 48 h; how it was run: as §3
A549 = assay: Growth inhibition of human A549 cells after 48 hrs; details: A549, 48 h; how it was run: as §2
NCI-H522 = assay: Growth inhibition of human NCI-H522 cells after 48 hrs; details: NCI-H522, 48 h; how it was run: as §2
SK-MEL-28 = assay: Growth inhibition of human SK-MEL28 cells after 48 hrs; details: SK-MEL-28, 48 h; how it was run: as §2
PC-3 = assay: Growth inhibition of human PC3 cells after 48 hrs; details: PC-3, 48 h; how it was run: as §2
LOX IMVI = assay: Growth inhibition of human LOXIMVI cells after 48 hrs; how it was run: as §2
MCF7 [4] = assay: Growth inhibition of human MCF7 cells after 48 hrs; details: MCF7, 48 h; how it was run: as §2
NCI-H322M = assay: Growth inhibition of human NCI-H322M cells after 48 hrs; how it was run: as §2
EKVX = assay: Growth inhibition of human EKVX cells after 48 hrs; how it was run: as §2
[5] = Growth inhibition of human HS578T cells after 48 hrs; details: Hs-578T; how it was run: as §2
MDA-MB-231 = assay: Growth inhibition of human MDA-MB-231 cells after 48 hrs; details: MDA-MB-231, 48 h; how it was run: as §2
ACHN = assay: Growth inhibition of human ACHN cells after 48 hrs; how it was run: as §2
HOP-92 = assay: Growth inhibition of human HOP92 cells after 48 hrs; details: HOP-92, 48 h; how it was run: as §2
MDA-MB-435 = assay: Growth inhibition of human MDA-MB435 cells after 48 hrs; details: MDA-MB-435, 48 h; how it was run: as §2
SK-MEL-5 = assay: Growth inhibition of human SK-MEL5 cells after 48 hrs; details: SK-MEL-5, 48 h; how it was run: as §2
NCI-H226 = assay: Growth inhibition of human NCI-H226 cells after 48 hrs; details: NCI-H226, 48 h; how it was run: as §2
HCC 2998 = assay: Growth inhibition of human HCC2998 cells after 48 hrs; details: HCC 2998, 48 h; how it was run: as §2
K562 = assay: Growth inhibition of human K562 cells after 48 hrs; details: K562, 48 h; how it was run: as §2
COLO 205 = assay: Growth inhibition of human COLO205 cells after 48 hrs; details: COLO 205, 48 h; how it was run: as §2
NCI-H460 [6] = assay: Growth inhibition of human NCI-H460 cells after 48 hrs; details: NCI-H460, 48 h; how it was run: as §2
OVCAR-8 = assay: Growth inhibition of human OVCAR8 cells after 48 hrs; details: OVCAR-8, 48 h; how it was run: as §2
RXF 393 = assay: Growth inhibition of human RXF393 cells after 48 hrs; details: RXF 393, 48 h; how it was run: as §2
SF-295 = assay: Growth inhibition of human SF295 cells after 48 hrs; details: SF-295, 48 h; how it was run: as §2
RPMI-8226 = assay: Growth inhibition of human RPMI8226 cells after 48 hrs; details: RPMI-8226, 48 h; how it was run: as §2
SF-268 [7] = assay: Growth inhibition of human SF268 cells after 48 hrs; details: SF-268, 48 h; how it was run: as §2
MOLT-4 = assay: Growth inhibition of human MOLT4 cells after 48 hrs; details: MOLT-4, 48 h; how it was run: as §2
UACC-257 = assay: Growth inhibition of human UACC257 cells after 48 hrs; details: UACC-257, 48 h; how it was run: as §3
HCT-15 = assay: Growth inhibition of human HCT15 cells after 48 hrs; details: HCT-15, 48 h; how it was run: as §2
SNB-75 = assay: Growth inhibition of human SNB75 cells after 48 hrs; details: SNB-75, 48 h; how it was run: as §3
A498 = assay: Growth inhibition of human A498 cells after 48 hrs; details: A498, 48 h; how it was run: as §2
T47D = assay: Growth inhibition of human T47D cells after 48 hrs; how it was run: as §3
SK-OV-3 = assay: Growth inhibition of human SKOV3 cells after 48 hrs; details: SK-OV-3, 48 h; how it was run: as §3
DU-145 = assay: Growth inhibition of human DU145 cells after 48 hrs; details: DU-145, 48 h; how it was run: as §2
SW-620 = assay: Growth inhibition of human SW620 cells after 48 hrs; details: SW-620, 48 h; how it was run: as §3
HT-29 = assay: Growth inhibition of human HT29 cells after 48 hrs; details: HT-29, 48 h; how it was run: as §2
SN12C = assay: Growth inhibition of human SN12C cells after 48 hrs; how it was run: as §3
UO-31 = assay: Growth inhibition of human UO31 cells after 48 hrs; details: UO-31, 48 h; how it was run: as §3
HL-60 = assay: Growth inhibition of human HL60 cells after 48 hrs; details: HL-60, 48 h; how it was run: as §2
NCI-H23 = assay: Growth inhibition of human NCI-H23 cells after 48 hrs; details: Homo sapiens, NCI-H23, 48 h; how it was run: as §2
Malme-3M = assay: Growth inhibition of human MALME3M cells after 48 hrs; how it was run: as §2
CAKI-1 = assay: Growth inhibition of human CAKI1 cells after 48 hrs; details: CAKI-1, 48 h; how it was run: as §2
CCRF-CEM = assay: Growth inhibition of human CCRF-CEM cells after 48 hrs; how it was run: as §2
BT-549 = assay: Growth inhibition of human BT549 cells after 48 hrs; details: BT-549, 48 h; how it was run: as §2
SNB-19 = assay: Growth inhibition of human SNB19 cells after 48 hrs; details: SNB-19, 48 h; how it was run: as §3
NCI/ADR-RES = assay: Growth inhibition of human NCI/ADR-RES cells after 48 hrs; how it was run: as §2
SR = assay: Growth inhibition of human SR cells after 48 hrs; how it was run: as §3
UACC-62 = assay: Growth inhibition of human UACC62 cells after 48 hrs; details: UACC-62, 48 h; how it was run: as §3
OVCAR-5 = assay: Growth inhibition of human OVCAR5 cells after 48 hrs; details: OVCAR-5, 48 h; how it was run: as §2
HCT-116 = assay: Growth inhibition of human HCT116 cells after 48 hrs; details: HCT-116, 48 h; how it was run: as §2
M14 = assay: Growth inhibition of human M14 cells after 48 hrs; details: M14, 48 h; how it was run: as §2
SK-MEL-2 = assay: Growth inhibition of human SK-MEL2 cells after 48 hrs; details: SK-MEL-2, 48 h; how it was run: as §2
786-0 = assay: Growth inhibition of human 786-0 cells after 48 hrs; details: 786-0, 48 h; how it was run: as §2
OVCAR-4 = assay: Growth inhibition of human OVCAR4 cells after 48 hrs; details: OVCAR-4, 48 h; how it was run: as §2
SF-539 = assay: Growth inhibition of human SF539 cells after 48 hrs; details: SF-539, 48 h; how it was run: as §2

COC(=O)C(Cc1c[nH]cn1)NC(=O)CCCn1c(=O)c2c3ccccc3n(C)c2n2nnc(-c3ccccc3)c12 (configuration not stated)
Activity (NCI-H460 [1]): 117% | Activity (MCF7 [2]): 116% | Activity (SF-268 [3]): 128%

COC(=O)C(Cc1c[nH]cn1)NC(=O)CNC(=O)CCCn1c(=O)c2c3ccccc3n(C)c2n2nnc(-c3ccccc3)c12 (configuration not stated)
GI50 (OVCAR-3): > 100 µM | GI50 (HOP-62): > 100 µM | GI50 (KM12): > 100 µM | GI50 (U-251): > 100 µM | GI50 (IGROV-1): 72.4 µM | GI50 (TK-10): > 100 µM | GI50 (A549): > 100 µM | GI50 (NCI-H522): > 100 µM | GI50 (SK-MEL-28): > 100 µM | GI50 (PC-3): 30.2 µM | GI50 (LOX IMVI): > 100 µM | GI50 (MCF7 [4]): > 100 µM | GI50 (NCI-H322M): > 100 µM | GI50 (EKVX): > 100 µM | GI50 [5]: > 100 µM | GI50 (MDA-MB-231): > 100 µM | GI50 (ACHN): > 100 µM | GI50 (HOP-92): > 100 µM | GI50 (MDA-MB-435): > 100 µM | GI50 (SK-MEL-5): > 100 µM | GI50 (NCI-H226): > 100 µM | GI50 (HCC 2998): > 100 µM | GI50 (K562): > 100 µM | GI50 (COLO 205): > 100 µM | GI50 (NCI-H460 [6]): > 100 µM | GI50 (OVCAR-8): > 100 µM | GI50 (RXF 393): > 100 µM | GI50 (SF-295): > 100 µM | GI50 (RPMI-8226): > 100 µM | GI50 (SF-268 [7]): > 100 µM | GI50 (MOLT-4): > 100 µM | GI50 (UACC-257): > 100 µM | GI50 (HCT-15): > 100 µM | GI50 (SNB-75): > 100 µM | GI50 (A498): > 100 µM | GI50 (T47D): > 100 µM | GI50 (SK-OV-3): > 100 µM | GI50 (DU-145): > 100 µM | GI50 (SW-620): > 100 µM | GI50 (HT-29): > 100 µM | GI50 (SN12C): > 100 µM | GI50 (UO-31): > 100 µM | GI50 (HL-60): > 100 µM | GI50 (NCI-H23): > 100 µM | GI50 (Malme-3M): > 100 µM | GI50 (CAKI-1): > 100 µM | GI50 (CCRF-CEM): > 100 µM | GI50 (BT-549): > 100 µM | GI50 (SNB-19): > 100 µM | GI50 (NCI/ADR-RES): > 100 µM | GI50 (SR): > 100 µM | GI50 (UACC-62): > 100 µM | GI50 (OVCAR-5): > 100 µM | GI50 (HCT-116): > 100 µM | GI50 (M14): > 100 µM | GI50 (SK-MEL-2): > 100 µM | GI50 (786-0): > 100 µM | GI50 (OVCAR-4): > 100 µM | GI50 (SF-539): > 100 µM

From ChEMBL document CHEMBL1142436, “Design and synthesis of 4-substituted indolo[3,2-e][1,2,3]triazolo[1,5-a]pyrimidine derivatives with antitumor activity” (2008)
